Measured values: ChEMBL document CHEMBL1821702, “8,8-Dimethyldihydroberberine with improved bioavailability and oral efficacy on obese and diabetic mouse models” (Bioorg Med Chem, 2010)
Activity calls are given as the source filed them. The calls are words filed in the database; no cut-off is given here.

Key:
Rattus norvegicus [1] = species on record: Rattus norvegicus; experiment: Induction of AMPK phosphorylation in 2 hrs serum starved rat differentiated L6 myotubes after 1 hr
Summary of the method: (§1)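 Fully differentiated L6 myotubes were serum-starved 2 h, then treated 1 h across a dose series. Phospho-AMPK (Thr172) and phospho-ACC (Ser79) were detected by Western blot. Three independent experiments.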

Rattus norvegicus [2] = species on record: Rattus norvegicus; experiment: Induction of AMPK-dependent ACC phosphorylation in 2 hrs serum starved rat differentiated L6 myotubes after 1 hr; summary of the method: as §1
L6 [3] = experiment: Increase in glucose uptake in rat differentiated L6 myotubes after 1 hr; assay type: functional, cell-based
Summary of the method: (§2)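 Fully differentiated L6 myotubes were serum-starved 2 h, then treated with compound for 15 min to 2 h (dose series at 1 h). Glucose uptake was measured relative to DMSO control. Mean of three independent experiments ± SE.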

[4] = Stability in acidic buffer at pH 2 after 6 hrs by HPLC; assay type: physicochemical; settings: buffer, pH 2, 6 h
Summary of the method: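 A 0.5 mg/mL solution in acetonitrile was adjusted to pH 2 with H3PO4 and analyzed over 6 h by HPLC. Conditions: C18 column at 25 °C, 58% acetonitrile in 0.05 mol/L KH2PO4/0.005 mol/L SDS, 1 mL/min, detection at 320 nm.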

L6 [5] = experiment: Increase in intracellular AMP:ATP ratio in rat differentiated L6 myotubes after 1 hr; assay type: functional, cell-based
Summary of the method: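 Differentiated L6 myotubes were serum-starved 2 h and incubated 1 h with increasing concentrations. Intracellular AMP, ADP and ATP were measured and the AMP:ATP ratio calculated, with berberine 5 µM as positive control. Three independent experiments ± SE.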

Rattus norvegicus [6] = species on record: Rattus norvegicus; experiment: Inhibition of electron transport protein complex 1-mediated cellular respiration in rat liver mitochondria assessed as consumption of oxygen at 2.5 to 40 uM using pyruvate as substrate
Summary of the method: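 Mitochondria isolated from rat liver. Complex I substrates 5 mM pyruvate plus 2 mM malate, with excess ADP (2.4 mM). Oxygen consumption read as dose–response. Three independent experiments, n = 5–7.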

[7] = Aqueous solubility of compound in distilled water; assay type: physicochemical
Summary of the method: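 Excess solid was suspended in distilled water and stirred 24 h at 25 ± 0.5 °C. The suspension was filtered, and dissolved concentration was measured by HPLC.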

[8] = Half life in 12 hrs fasting Sprague-Dawley rat at 10 mg/kg, po; assay type: ADME, organism-based; parameters: dose 10 mg/kg, route oral; settings: in vivo
Summary of the method: (§3)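 Male Sprague–Dawley rats were fasted 12 h and gavaged at 10 mg/kg. Blood was taken retro-orbitally into heparin tubes from pre-dose to 24 h. Plasma levels of parent and of berberine/dihydroberberine were measured by LC–MS/MS.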

[9] = Cmax in 12 hrs fasting Sprague-Dawley rat at 10 mg/kg, po; assay type: ADME, organism-based; parameters: dose 10 mg/kg, route oral; settings: in vivo; summary of the method: as §3
[10] = Oral bioavailability in 12 hrs fasting Sprague-Dawley rat at 10 mg/kg; assay type: ADME, organism-based; settings: in vivo; summary of the method: as §3
Mus musculus [11] = experiment: Toxicity in high fat diet-fed C57BL/6J mouse assessed as change in body weight at 15 mg/kg/day, po for 6 weeks; assay type: organism-based; parameters: route oral; settings: in vivo, 1008 h
Summary of the method: (§4)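 Male C57BL/6J mice (purchased at 6 weeks of age) fed 60 kcal% fat diet for 8 weeks, then randomized by body weight and fed glucose. Dosed orally once daily for 6 weeks in vehicle of 0.5% microcrystalline cellulose plus 1.6% lactose. Groups: high-fat vehicle, metformin 250 mg/kg positive control, chow-fed vehicle. Body weight and food intake recorded daily.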

Mus musculus [12] = experiment: Toxicity in high fat diet-fed C57BL/6J mouse assessed as change in food intake at 15 mg/kg/day, po for 6 weeks; assay type: organism-based; parameters: route oral; settings: in vivo, 1008 h; summary of the method: as §4
Mus musculus [13] = experiment: Antidiabetic activity in high fat diet-fed C57BL/6J mouse assessed as increase in glucose tolerance at 15 mg/kg/day, po for 4 weeks measured after 30 mins by intraperitoneal glucose tolerance test; assay type: functional, organism-based
Summary of the method: (§5)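 High-fat-diet (60 kcal%, 8 weeks) male C57BL/6J mice were randomized by body weight and fed glucose, then dosed orally once daily in cellulose/lactose vehicle. ipGTT was done at 4 weeks: D-glucose 2 g/kg ip, glucometer readings at 0, 15, 30, 60, 90 and 120 min. n = 5–8.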

Mus musculus [14] = experiment: Antidiabetic activity in high fat diet-fed C57BL/6J mouse assessed as increase in glucose tolerance at 15 mg/kg/day, po for 4 weeks measured after 120 mins by intraperitoneal glucose tolerance test; assay type: functional, organism-based; summary of the method: as §5
Mus musculus [15] = experiment: Antidiabetic activity in high fat diet-fed C57BL/6J mouse assessed as alleviation of insulin resistance at 15 mg/kg/day, po for 4 weeks measured after 60 mins by insulin tolerance test; assay type: functional, organism-based
Summary of the method: (§6)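 Male C57BL/6J mice were fed a 60 kcal% fat diet for 8 weeks, randomized, then gavaged daily in 0.5% microcrystalline cellulose/1.6% lactose vehicle. ITT was run at 4 weeks: 6 h fast, insulin 0.75 U/kg ip, blood glucose at 0, 15, 30, 60, 90 and 120 min. Mean ± SE, n = 5–8.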

Mus musculus [16] = experiment: Antidiabetic activity in high fat diet-fed C57BL/6J mouse assessed as alleviation of insulin resistance at 15 mg/kg/day, po for 4 weeks measured after 90 mins by insulin tolerance test; assay type: functional, organism-based; summary of the method: as §6
Mus musculus [17] = experiment: Antiobese activity in high fat diet-fed C57BL/6J mouse assessed as decrease in plasma triglyceride level at 15 mg/kg/day, po for 6 weeks; assay type: functional; parameters: scale not given: the % may be the effect or the level left
Summary of the method: (§7)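 DIO male C57BL/6J mice received daily oral dosing in cellulose/lactose vehicle for 6 weeks and were killed after the final dose. Plasma and liver triglycerides were measured by triglyceride assay kit, and fat depots were weighed.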

Mus musculus [18] = experiment: Antidiabetic activity in C57BLKS/J-db/db mouse assessed as reduction of fasting blood glucose level at 50 mg/kg/day, po for 4 weeks; assay type: functional; parameters: scale not given: the % may be the effect or the level left
Mus musculus [19] = experiment: Antidiabetic activity in C57BLKS/J-db/db mouse assessed as alleviation of glucose tolerance at 50 mg/kg/day, po for 3 weeks measured after 15 mins by intraperitoneal glucose tolerance test; assay type: functional, organism-based
Summary of the method: (§8)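 Male and female C57BLKS/J-db/db mice, randomized at 6 weeks of age by body weight and fed glucose, were gavaged once daily in vehicle (0.5% microcrystalline cellulose, 1.6% lactose). For ipGTT, D-glucose was given at 2 g/kg ip, and blood glucose was read by glucometer at 0, 15, 30, 60, 90 and 120 min.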

Mus musculus [20] = experiment: Antiobese activity in high fat diet-fed C57BL/6J mouse assessed as decrease in liver triglyceride level at 15 mg/kg/day, po for 6 weeks; assay type: functional; parameters: scale not given: the % may be the effect or the level left; summary of the method: as §7
Mus musculus [21] = experiment: Antiobese activity in high fat diet-fed C57BL/6J mouse assessed as decrease in subcutaneous fat at 15 mg/kg/day, po for 6 weeks; assay type: functional; parameters: scale not given: the % may be the effect or the level left; summary of the method: as §7
Mus musculus [22] = experiment: Antidiabetic activity in high fat diet-fed C57BL/6J mouse assessed as decrease in plasma insulin level at 15 mg/kg/day, po for 4 weeks; assay type: functional; parameters: scale not given: the % may be the effect or the level left
Summary of the method: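 DIO male C57BL/6J mice (60 kcal% fat diet for 8 weeks) were gavaged daily in 0.5% microcrystalline cellulose/1.6% lactose vehicle. Plasma insulin was determined by ELISA after 4 weeks of treatment. Mean ± SE, n = 5–8.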

Mus musculus [23] = experiment: Antidiabetic activity in C57BLKS/J-db/db mouse assessed as decrease in fed blood glucose level at 50 mg/kg/day, po for 3 weeks; assay type: functional; parameters: scale not given: the % may be the effect or the level left
Mus musculus [24] = experiment: Antidiabetic activity in C57BLKS/J-db/db mouse assessed as decrease in fed blood glucose level at 50 mg/kg/day, po for 4 weeks; assay type: functional; parameters: scale not given: the % may be the effect or the level left
Mus musculus [25] = experiment: Antidiabetic activity in C57BLKS/J-db/db mouse assessed as reduction of fasting blood glucose level at 50 mg/kg/day, po for 3 weeks; assay type: functional; parameters: scale not given: the % may be the effect or the level left
Mus musculus [26] = experiment: Antidiabetic activity in C57BLKS/J-db/db mouse assessed as alleviation of glucose tolerance at 50 mg/kg/day, po for 3 weeks measured after 90 mins by intraperitoneal glucose tolerance test; assay type: functional, organism-based; summary of the method: as §8
Mus musculus [27] = experiment: Antidiabetic activity in C57BLKS/J-db/db mouse assessed as alleviation of glucose tolerance at 50 mg/kg/day, po for 3 weeks measured after 120 mins by intraperitoneal glucose tolerance test; assay type: functional, organism-based; summary of the method: as §8
Mus musculus [28] = experiment: Antiobese activity in C57BLKS/J-db/db mouse assessed as decrease in plasma triglyceride level at 50 mg/kg/day, po […]; assay type: functional; parameters: scale not given: the % may be the effect or the level left
Summary of the method: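 db/db mice were gavaged once daily in 0.5% microcrystalline cellulose/1.6% lactose vehicle for 6 weeks and killed after the final dose. Plasma triglycerides were measured with a colorimetric triglyceride assay kit.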

Mus musculus [29] = experiment: Toxicity in C57BLKS/J-db/db mouse assessed as change in body weight at 50 mg/kg/day, po for 6 weeks; assay type: organism-based; parameters: route oral; settings: in vivo, 1008 h
Summary of the method: (§9)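 db/db mice (half male, half female) were dosed by oral gavage daily for 6 weeks in 0.5% microcrystalline cellulose/1.6% lactose vehicle. Body weight and food intake were recorded daily. Mice were killed after the final dose, and liver and fat depots were weighed and expressed relative to body weight.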

Mus musculus [30] = experiment: Toxicity in C57BLKS/J-db/db mouse assessed as change in food intake at 50 mg/kg/day, po for 6 weeks; assay type: organism-based; parameters: route oral; settings: in vivo, 1008 h; summary of the method: as §9
L6 [31] = experiment: Increase in glucose uptake in rat differentiated L6 myotubes at 20 uM in presence of 10 nM AMPK inhibitor compound C; assay type: functional, cell-based
Mus musculus [32] = experiment: Antidiabetic activity in C57BLKS/J-db/db mouse assessed as decrease in area under curve at 50 mg/kg/day, po for 4 weeks by insulin tolerance test; assay type: functional; parameters: scale not given: the % may be the effect or the level left
L6 [33] = experiment: Increase in glucose uptake in rat differentiated L6 myotubes at 2.5 uM after 1 hr; assay type: functional; summary of the method: as §2
L6 [34] = experiment: Increase in glucose uptake in rat differentiated L6 myotubes at 20 uM after 1 hr; assay type: functional; summary of the method: as §2
L6 [35] = experiment: Increase in glucose uptake in rat differentiated L6 myotubes after 15 mins; assay type: functional; summary of the method: as §2
L6 [36] = experiment: Increase in glucose uptake in rat differentiated L6 myotubes after 2 hrs; assay type: functional; summary of the method: as §2
L6 [37] = experiment: Increase in glucose uptake in rat differentiated L6 myotubes after 1 hr relative to untreated control; assay type: functional; summary of the method: as §2
Mus musculus [38] = experiment: Toxicity in C57BLKS/J-db/db mouse assessed as change in adipose tissue mass at 50 mg/kg/day, po for 6 weeks; assay type: organism-based; parameters: route oral; settings: in vivo, 1008 h; summary of the method: as §9
Mus musculus [39] = experiment: Toxicity in C57BLKS/J-db/db mouse assessed as change in fat to body weight ratio at 50 mg/kg/day, po for 6 weeks; assay type: organism-based; parameters: route oral; settings: in vivo, 1008 h; summary of the method: as §9
Mus musculus [40] = experiment: Toxicity in C57BLKS/J-db/db mouse assessed as change in liver to body weight ratio at 50 mg/kg/day, po for 6 weeks; assay type: organism-based; parameters: route oral; settings: in vivo, 1008 h; summary of the method: as §9
L6 [41] = experiment: Increase in glucose uptake in rat differentiated L6 myotubes at 10 uM in presence of 100 nM PI-3 kinase inhibitor wortmannin

COc1ccc2c(c1OC)C(C)(C)[N+]1=C(C2)c2cc3c(cc2CC1)OCO3.[Cl-] [8,8-dimethyldihydroberberine]
Activity (Rattus norvegicus [1]): Dose-dependent effect | Activity (Rattus norvegicus [2]): Dose-dependent effect | Activity (L6 [3]): Dose-dependent effect | Stability [4]: Stable | Activity (L6 [5]): Dose-dependent effect | inhibition (Rattus norvegicus [6]): Dose-dependent effect | solubility [7]: 81 mg/mL | half-life [8]: 2.9 h | Cmax [9]: 17.8 ng/mL | bioavailability [10]: 10% | Activity (Mus musculus [11]): Non-toxic | Activity (Mus musculus [12]): Non-toxic | Activity (Mus musculus [13]): Active | Activity (Mus musculus [14]): Active | Activity (Mus musculus [15]): Active | Activity (Mus musculus [16]): Active | Activity (Mus musculus [17]): 26% | Activity (Mus musculus [18]): 24% | Activity (Mus musculus [19]): Active | Activity (Mus musculus [20]): 36% | Activity (Mus musculus [21]): 36% | Activity (Mus musculus [22]): 45% | Activity (Mus musculus [23]): 24% | Activity (Mus musculus [24]): 40% | Activity (Mus musculus [25]): 24% | Activity (Mus musculus [26]): Active | Activity (Mus musculus [27]): Active | Activity (Mus musculus [28]): 38% | Activity (Mus musculus [29]): Non-toxic | Activity (Mus musculus [30]): Non-toxic | Activity (L6 [31]): inactive | Activity (Mus musculus [32]): 28% | Activity (L6 [33]): 48% | Activity (L6 [34]): 67% | Activity (L6 [35]): 28% | Activity (L6 [36]): 84% | Activity (L6 [37]): 37% | Activity (Mus musculus [38]): Non-toxic | Activity (Mus musculus [39]): Non-toxic | Activity (Mus musculus [40]): Non-toxic | Activity (L6 [41]): Active
